In data set [1] the target is T1, Amine oxidase [flavin-containing] A (Homo sapiens, UniProt P21397).
T1 sequence (P21397 whole entry): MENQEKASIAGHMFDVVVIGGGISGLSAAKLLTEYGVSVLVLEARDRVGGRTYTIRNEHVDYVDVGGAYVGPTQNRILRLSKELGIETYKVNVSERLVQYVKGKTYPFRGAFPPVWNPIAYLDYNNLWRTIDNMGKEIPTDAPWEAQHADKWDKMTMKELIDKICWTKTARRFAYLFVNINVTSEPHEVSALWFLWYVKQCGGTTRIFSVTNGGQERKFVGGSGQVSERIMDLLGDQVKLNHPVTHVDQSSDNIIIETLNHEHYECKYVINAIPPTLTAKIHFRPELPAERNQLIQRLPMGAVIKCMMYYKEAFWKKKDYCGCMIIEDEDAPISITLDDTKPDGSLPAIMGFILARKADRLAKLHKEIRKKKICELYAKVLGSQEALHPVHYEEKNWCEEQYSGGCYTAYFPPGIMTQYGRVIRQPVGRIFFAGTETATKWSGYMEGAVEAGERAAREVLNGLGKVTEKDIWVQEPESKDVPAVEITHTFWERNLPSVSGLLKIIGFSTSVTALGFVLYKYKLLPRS
Nature of the data set: Inhibition of recombinant human MAO-A at 30 uM using tyramine as substrate preincubated for 2 hrs followed by substrate addition measured every 30 secs for 10 minutes by Amplex red dye based fluorescence assay.

Data set [2] concerns the target Cytochrome P450 3A4 (Homo sapiens, UniProt P08684). Nature of the data set: Inhibition of CYP3A4 (unknown origin). Type of data set: ADME.
The target of data set [3] is T2, Lysyl oxidase homolog 2 (Mus musculus, UniProt P58022).
T2 sequence (P58022 whole entry): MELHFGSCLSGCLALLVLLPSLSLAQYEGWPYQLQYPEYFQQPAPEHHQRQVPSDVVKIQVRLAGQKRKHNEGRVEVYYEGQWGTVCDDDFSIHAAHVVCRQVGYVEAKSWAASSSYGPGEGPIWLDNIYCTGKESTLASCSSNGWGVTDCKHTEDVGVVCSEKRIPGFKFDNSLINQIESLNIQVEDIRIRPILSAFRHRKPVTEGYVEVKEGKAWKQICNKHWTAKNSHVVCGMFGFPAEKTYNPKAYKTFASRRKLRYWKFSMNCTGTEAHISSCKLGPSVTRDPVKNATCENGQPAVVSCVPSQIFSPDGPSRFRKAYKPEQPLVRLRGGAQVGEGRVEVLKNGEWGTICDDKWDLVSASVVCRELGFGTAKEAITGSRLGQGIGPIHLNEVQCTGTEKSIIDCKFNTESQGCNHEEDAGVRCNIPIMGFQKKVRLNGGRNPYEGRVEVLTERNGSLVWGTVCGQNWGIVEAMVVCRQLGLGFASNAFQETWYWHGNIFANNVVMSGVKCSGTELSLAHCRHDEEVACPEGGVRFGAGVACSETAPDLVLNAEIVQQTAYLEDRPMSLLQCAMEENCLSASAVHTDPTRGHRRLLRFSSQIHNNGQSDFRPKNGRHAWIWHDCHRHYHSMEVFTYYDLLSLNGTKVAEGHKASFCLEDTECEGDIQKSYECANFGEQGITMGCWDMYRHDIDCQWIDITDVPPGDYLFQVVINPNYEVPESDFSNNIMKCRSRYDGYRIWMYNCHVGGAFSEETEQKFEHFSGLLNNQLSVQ
Put plainly: Inhibition of full length recombinant mouse LOXL2 expressed in CHO cells assessed as reduction in H2O2 production using DAP as substrate preincubated for 2 hrs followed by substrate addition measured every 2 minutes for 50 minutes in presence of BSA by Amplex red dye based fluorescence assay. Type of data set: cell-based. In outline: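 Rodent LOXL2 is tested under the same conditions as the BSA-supplemented assay: conditioned media plus BSA, with DAP as substrate and Amplex Red detection of H2O2. Species are mouse and rat. IC50 is the geometric mean x/÷ geometric standard deviation from 3 determinations.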

Here are results for one compound from ChEMBL document CHEMBL3994667, “Small Molecule Lysyl Oxidase-like 2 (LOXL2) Inhibitors: The Identification of an Inhibitor Selective for LOXL2 over LOX” (ACS Med Chem Lett, 2017).

Chain of Cytochrome P450 3A4 (P08684 whole entry): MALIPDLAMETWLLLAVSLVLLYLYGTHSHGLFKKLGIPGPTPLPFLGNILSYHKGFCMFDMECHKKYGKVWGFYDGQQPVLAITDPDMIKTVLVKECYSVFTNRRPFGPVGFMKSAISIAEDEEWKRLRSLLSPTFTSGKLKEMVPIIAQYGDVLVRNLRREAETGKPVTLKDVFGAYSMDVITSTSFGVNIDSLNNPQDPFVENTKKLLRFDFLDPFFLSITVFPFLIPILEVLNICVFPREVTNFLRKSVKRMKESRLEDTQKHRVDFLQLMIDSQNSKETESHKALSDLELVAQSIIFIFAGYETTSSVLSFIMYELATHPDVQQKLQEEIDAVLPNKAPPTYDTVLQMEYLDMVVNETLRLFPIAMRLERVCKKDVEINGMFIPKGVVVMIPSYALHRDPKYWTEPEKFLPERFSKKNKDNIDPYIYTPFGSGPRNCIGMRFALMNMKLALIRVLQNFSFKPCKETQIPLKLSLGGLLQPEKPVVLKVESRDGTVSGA

As for `NCc1ccnc(Cl)c1`, the “inhibition (INH)” value in data set [1] is on record as “Not Active”. The values for the half-maximal inhibitory concentration (IC50) in data set [2] and in data set [3] were > 30000 nM and 227 nM, respectively.
